Screening results: PubChem BioAssay, several laboratories
IMP-1 inh: IMP-1 metallo-beta-lactamase inhibitors, primary screen, biochemical, epi-absorbance readout, Pseudomonas aeruginosa enzyme; purified IMP-1, nitrocefin hydrolysis, epi-absorbance fluorescence; inhibition, % at 5.6 µM; metallo-beta-lactamase IMP-1 (Pseudomonas aeruginosa); 0.45% of 290,000 active;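 active means inhibition above the mean plus 3 SD of all compounds in the same screening run, cut at about 4.5% in these data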;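 further: 0% = IMP-1 with DMSO and 100% = DMSO wells lacking enzyme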
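System: Purified recombinant IMP-1 metallo-beta-lactamase enzyme | Measured by: Fluorescence quenching readout, ex 480/em 530 nm | Replication: Singlicate | Incubation: 15 min preincubation plus 25 min reaction at 25 °C | Evaluation: Percent inhibition from optical density relative to buffer-blank wells | Benchmarks: DMSO with and without IMP-1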
CHT allo act: CHT positive allosteric modulators, primary screen, cell-based, membrane potential dye, choline EC20 | High affinity choline transporter 1 (Homo sapiens), Q9GZV3 | CHT-expressing cells; stronger effect = higher value; LV-AA mutant CHT in HEK293 cells | B-score at 10 µM | 0.49% of 310,000 active | AID 488977, 2010;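 active means initial fluorescence not abnormally high and integrated response B-score, plate-corrected, over 3 SD above library mean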
Target sequence (Q9GZV3 whole entry, looked up): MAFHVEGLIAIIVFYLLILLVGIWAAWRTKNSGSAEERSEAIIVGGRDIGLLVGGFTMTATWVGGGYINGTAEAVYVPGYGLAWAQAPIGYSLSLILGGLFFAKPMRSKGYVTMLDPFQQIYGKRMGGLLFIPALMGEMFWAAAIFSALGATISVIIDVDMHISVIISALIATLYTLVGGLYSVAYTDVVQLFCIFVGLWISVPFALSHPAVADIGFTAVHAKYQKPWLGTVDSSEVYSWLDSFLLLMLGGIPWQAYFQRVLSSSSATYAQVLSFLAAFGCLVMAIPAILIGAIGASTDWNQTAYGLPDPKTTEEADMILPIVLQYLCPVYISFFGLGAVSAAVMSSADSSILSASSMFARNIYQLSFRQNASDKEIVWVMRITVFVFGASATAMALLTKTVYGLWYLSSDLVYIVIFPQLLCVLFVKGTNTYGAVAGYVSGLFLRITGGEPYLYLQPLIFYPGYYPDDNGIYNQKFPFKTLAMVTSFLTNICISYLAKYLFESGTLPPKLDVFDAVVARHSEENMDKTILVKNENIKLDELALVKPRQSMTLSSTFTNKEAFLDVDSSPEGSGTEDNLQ
VIM-2 inhibitor: VIM-2 metallo-beta-lactamase inhibitors, primary screen, biochemical, epi-absorbance readout, Pseudomonas aeruginosa enzyme; purified VIM-2, nitrocefin hydrolysis, epi-absorbance fluorescence; inhibition, % at 5.6 µM; 0.89% of 290,000 active; AID 1527, 2009;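 active means inhibition above the mean of all tested compounds plus 3 SD, cutoff set per screening run, cut at about 7.5% in these data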;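 further: red hydrolysis product quenches plate fluorescence so inhibitors raise well fluorescence; 0% = enzyme with DMSO and 100% = DMSO without enzyme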
ANO1 block: TMEM16A chloride channel inhibitors, primary screen, cell-based, HTS. Anoctamin-1 (Mus musculus), Q8BHY3. HEK293 TMEM16A/YFP iodide influx fluorescence, ionomycin. normalized B-score (activity score, 25-100; higher = stronger inhibition) at 10 µM. 1.2% of 310,000 active. AID 588511, 2011;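 active means ratio plate-corrected score three or more library SD toward inhibition, starting fluorescence score within five deviations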;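 further: score derived from kinetic fluorescence span divided by baseline fluorescence per well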
ANO1 activ: TMEM16A chloride channel activators or potentiators, primary screen, cell-based, HTS | Anoctamin-1 (Mus musculus), Q8BHY3 | HEK293 TMEM16A/YFP-H148Q/I152L, iodide quench fluorescence; stronger effect = lower value | B-score at 10 µM | 0.3% of 340,000 active | AID 623877, 2012;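 active means fluorescence-ratio B-score plate-corrected deviation score at least 3 library SD below zero, with starting fluorescence score within 5 deviations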;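 further: channel opened by trigger with iodide after compound preincubation; score built on the fluorescence ratio of max minus min over baseline; more negative score means more quench and so TMEM16A activation or potentiation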
CHT block: inhibitors of human choline transporter CHT; High affinity choline transporter 1 (Homo sapiens), Q9GZV3; CHT-expressing cells, membrane potential dye, choline response; stronger effect = lower value; B-score at 10 µM; 0.86% of 310,000 active;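 active means B-score over 3 SD under the library average, and starting fluorescence ratio not unusually high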;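 further: choline stimulus applied at its EC90 after an EC20 pre-addition; B-score computed on integrated fluorescence ratio after choline addition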
CHT act confirm: CHT activators, confirmation, cell-based, membrane potential dye, duplicate. shares compounds with CHT allo act. CHT-expressing cells, membrane potential dye fluorescence (FDSS); % of choline EC20–EC90 response window; HEK293 expressing CHT LV-AA mutant; choline added at its EC20. activation, % at 10 µM. 91% of 2,500 active;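 active means primary screen active, with duplicate mean activation above negative control mean plus 3 SD, cut at about 11% in these data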
HEK293 MP dye: membrane potential response in parental HEK293 cells, counter-screen for CHT activator project, cell-based, membrane potential dye | shares compounds with CHT allo act | ratio readout change at 10 µM, hits read low | 62% of 2,500 active | membrane potential dye fluorescence (FDSS); measured after EC20 choline addition | AID 623908, 2012;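 active means duplicate-averaged ratio beyond 3 SD from buffer wells, up or down, though filed actives are nearly all decreases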
* marks the source's active call; other numbers are inactive results; i = inactive; . = no result given. Hits are enriched below; roughly 3.4% of the tested compounds scored in any of these assays.

SMILES	IMP-1 inh	CHT allo act	VIM-2 inhibitor	ANO1 block	ANO1 activ	CHT block	CHT act confirm	HEK293 MP dye
COc1ccc(NS(=O)(=O)c2cc(C(=O)N3CCC3)ccc2C)cc1	.	.	.	.	i	.	.	.
CCC1=NN2C(=N)/C(=C\c3ccc(OCCOc4ccccc4OC)cc3)C(=O)N=C2S1	-4	i	-3	i	i	i	.	.
Cc1ccc(N=C2NC(=O)/C(=C/C=C/c3ccco3)S2)cc1	4	i	-1	i	i	i	.	.
O=C(Nc1ccc(-n2cnnn2)cc1)C1CCCCC1	-4	9.1*	-5	i	i	i	35*	-33*
CC(C)N1CCC(N2CCN(Cc3cc(F)ccc3-n3cccn3)CC2CCO)CC1 (configuration not stated)	0	i	-3	i	i	i	73*	-55*
Cc1onc(-c2ccccc2)c1C(=O)NCCSCc1ccco1	.	.	.	.	i	.	.	.
CCCCCCNC(=O)c1c(O)c2cccc3c2n(c1=O)CCC3	-3	i	-3	i	i	i	.	.
CCCn1c(CN2CCN(C(=O)OCC)CC2)nc2cc(NC(=O)CC)ccc21	-2	i	-2	i	i	i	9.8*	i
COc1ccc(CC(=O)OCC(=O)NCc2ccco2)cc1	.	7*	.	i	i	i	-6	i
O=[N+]([O-])c1ccc(/C=C/C2=NN(c3ccccc3)C(c3ccco3)C2)cc1 (configuration not stated)	1	15*	2	i	i	i	51*	i
Cn1c(=O)c(=O)n(C)c2cc(S(=O)(=O)N3CCC(N4CCCCC4)CC3)ccc21	-2	10*	-3	i	i	i	77*	-77*
Cc1cc(/C=N/NC(N)=O)c(C)n1-c1ccc(F)cc1	0	14*	-1	i	i	i	23*	i
Cc1cccc(OCc2n(CC(=O)OC3CC(C)CCC3C(C)C)c3ccccc3[n+]2C)c1 (configuration not stated)	0	9.3*	-1	100*	-6.2*	i	41*	i
Cc1cc(N2CCOCC2)c2c(N)c(C)cc(C)c2n1	-4	12*	-3	i	i	i	58*	-78*
COc1ccc2oc(C(=O)OCC(=O)NCc3ccc(OC)c(OC)c3)c(C)c2c1	.	.	.	.	i	.	.	.
CC1(C)CC(=O)C(C(O)c2ccccc2)C(C)(C)N1 (configuration not stated)	-5	i	-2	i	i	i	.	.
C[n+]1cn(Cc2cc(Cl)ccc2OC(F)F)c2ccccc21	-3	7.3*	-3	i	i	i	54*	i
COc1ccc(C[C@H]2CN3C(=NC[C@H]3Cc3ccccc3)N2CCNC(=O)CCC2CCCCC2)cc1	2	i	-2	i	i	i	32*	i
NCCCC[C@H]1CN=C(N)N1CCC12CC3CC(CC(C3)C1)C2	.	8.5*	.	i	i	i	53.6*	-58*
Cc1ccsc1C(=O)OCC(=O)N1CCc2ccccc2C1	-4	i	-1	i	i	i	.	.
CCc1ccc(NC(=O)C2CCN(S(=O)(=O)c3ccc4[nH]c(=O)ccc4c3)CC2)cc1	-3	i	-3	i	i	i	.	.
Cc1sc2ncn3c(C)nnc3c2c1C	-1	7*	10.0*	i	i	i	59*	-58*
CN(Cc1cccc(F)c1)C(=O)c1ccccc1Sc1ccccc1C#N	-2	7.2*	-1	i	i	i	31*	i
CCOC(=O)Cn1c(C)cc(=O)c2cccc(C)c21	0	i	0	i	i	i	53*	-74*
COc1ccc(C(=O)N[C@H](C(=O)OCCCOC(=O)[C@@H](NC(=O)c2ccc(OC)cc2)C(C)C)C(C)C)cc1	.	.	.	.	i	.	.	.
SMILES	IMP-1 inh	CHT allo act	VIM-2 inhibitor	ANO1 block	ANO1 activ	CHT block	CHT act confirm	HEK293 MP dye
Nc1ccc2c(c1)-c1ccc(F)cc1C2=O	.	.	.	.	i	.	.	.
CNC(=O)Cn1c(C)cc(=O)c2cccc(C)c21	-3	10*	-1	i	i	i	63*	-73*
Cc1cc(S(=O)(=O)NCCc2ccccc2)ccc1-n1cnnn1	-4	i	-6	i	i	i	.	.
Cc1ccc(CSCC(=O)Nc2ccccc2C(=O)O)cc1	0	i	-1	i	i	i	.	.
O=C(NCC(c1ccco1)N1CCc2ccccc2C1)c1ccc(Cl)cc1 (configuration not stated)	.	i	.	i	i	i	11*	i
Cc1cc[n+](-c2ccccc2)c2ccccc12	-1	7*	-3	i	i	i	32*	-44*
Cn1cc([C@@H]2C[C@H]3CN(Cc4cccc(Cl)c4)C(=O)[C@]34CCCN24)c(-c2ccccc2)n1	-1	i	1	i	i	i	19*	i
O=c1oc2ccccc2cc1-c1cn2cccnc2n1	3	i	2	i	i	i	20*	-33*
O=C(/C=C/c1ccco1)Nc1cccc(S(=O)(=O)N2CCOCC2)c1	-2	i	-1	i	i	i	.	.
NS(=O)(=O)c1ccc(CNC(=O)c2ccc(NS(=O)(=O)c3ccc4[nH]c(=O)[nH]c4c3)cc2)cc1	.	i	.	i	i	i	.	.
C=CCn1c(SCC(=O)NC2CCCCC2)nnc1-c1cccnc1	-1	i	1	i	i	i	.	.
